CHO-K1 Ca antag: nonselective inhibitor or artifact in parental CHO-K1 cells; ATP-induced calcium, Fluo-8 fluorescence; inhibition, % at 3 µM; 360,000 compounds, 0.6% hits; AID 602250;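 active = inhibition above a per-plate cutoff, the plate's mean sample inhibition plus 3 SD, cut at about 24% in these data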;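 also: 0% = DMSO plus EC80 ATP and 100% = DMSO alone without ATP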
OX1R antag-1: OX1R (HCRTR1) antagonists, primary screen, fluorescence, CHO/OX1R cells, Fluo-8 calcium, orexin A; inhibition, % at 5 µM; Fluo-8 calcium fluorescence; AID 434989, 2010; 330,000 compounds, 0.43% hits;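 active = inhibition above its plate's threshold, mean inhibition of all tested compounds on the plate plus 3 SD, cut at about 37% in these data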;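 also: 0% = orexin A challenge wells and 100% = SB-334867-A antagonist wells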
Target sequence (O43613 whole entry, looked up): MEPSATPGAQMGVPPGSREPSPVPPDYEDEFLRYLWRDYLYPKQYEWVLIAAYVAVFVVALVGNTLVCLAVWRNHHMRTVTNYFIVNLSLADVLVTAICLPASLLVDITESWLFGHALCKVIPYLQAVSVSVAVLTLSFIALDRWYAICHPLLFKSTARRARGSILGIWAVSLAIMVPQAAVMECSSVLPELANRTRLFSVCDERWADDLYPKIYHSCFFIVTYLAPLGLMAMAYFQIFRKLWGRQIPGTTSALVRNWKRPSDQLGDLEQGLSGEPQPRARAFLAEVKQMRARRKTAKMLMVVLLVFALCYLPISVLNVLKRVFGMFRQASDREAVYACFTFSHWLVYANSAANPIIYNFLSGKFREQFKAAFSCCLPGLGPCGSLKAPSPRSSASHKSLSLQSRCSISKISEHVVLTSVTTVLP
CHO parental Ca: ATP-evoked calcium signal inhibitors, parental CHO, primary screen, counter-screen for OX1R antagonist project, cell-based, fluorescence, Fluo-8 calcium dye; parental CHO-K1, ATP-induced calcium, Fluo-8 fluorescence; inhibition, % at 5.6 µM; 330,000 compounds, 0.63% hits; AID 463079, 2010;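 active = inhibition above that plate's mean sample inhibition plus 3 SD, cut at about 26% in these data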;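 also: 0% = ATP-challenged DMSO wells and 100% = DMSO wells without ATP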
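Test system: untransfected parental CHO cell line. Compound: one dose, 5.6 µM nominal. Detection: intracellular calcium via Fluo-8 no-wash fluorescent dye. Measure: % inhibition. Benchmarks: ATP-challenged DMSO wells low, unchallenged DMSO wells high.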
M1 ag parental: counter-screen for M1 agonists: effect in parental CHO-K1 cells; Fluo-8 calcium fluorescence; scaled to maximal ATP response, vehicle zero; activation, % at 3 µM; 360,000 compounds, 0.48% hits; in the data active = activation above about 15%;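 also: untransfected CHO-K1 host cells lacking M1 receptor as counterscreen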
CHO-K1 Ca PAM: nonselective calcium activators in parental CHO-K1 cells, primary screen, counter-screen for M1 PAM project, cell-based, Fluo-8 calcium fluorescence, full deck, 1536-well | 360,000 compounds, 0.02% hits | ATP EC20; 0% at ATP EC20, 100% at ATP max | activation, % at 3 µM;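 active = activation above the run cutoff, the mean activation of all test compounds plus 3 SD, cut at about 40% in these data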;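 also: peak over basal fluorescence ratio in a 140 s read after ATP addition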
OX1R antag-2: antagonists of human orexin 1 receptor (OX1R); Orexin/Hypocretin receptor type 1 (Homo sapiens), O43613; OX1R-expressing cells, FRET antagonist read-out; inhibition, % at 6.6 µM; 330,000 compounds, 1.8% hits; AID 485270, 2010; in the data active = inhibition mostly above about 38%, no sharp cut-off; inactive = mostly below about 40%;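 also: 0% = agonist challenge alone and 100% = reference antagonist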
OX1R Fluo8 conf: OX1R (HCRTR1) antagonists, confirmation, fluorescence, CHO/OX1R cells, Fluo-8 calcium, orexin A | shares compounds with OX1R antag-1 | orexin A calcium Fluo-8 fluorescence | inhibition, % at 5 µM | 1,100 compounds, 38% hits; in the data active = inhibition above about 29%;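 also: 0% = agonist challenge alone and 100% = reference antagonist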
CHO Ca counter: ATP-evoked calcium inhibition in parental CHO, counter-screen for OX1R antagonist project, cell-based, fluorescence, CHO-K1, triplicate | shares compounds with OX1R antag-1 | ATP-induced calcium, Fluo-8 fluorescence | inhibition, % at 5.6 µM | 1,100 compounds, 9.3% hits | AID 492965, 2010;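 active = inhibition above a per-plate limit, the mean inhibition of that plate's test compounds plus 3 SD, cut at about 25% in these data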;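 also: 0% = ATP challenge with DMSO and 100% = DMSO without ATP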
* marks the source's active call; other numbers are inactive results; . = no result shown. Rows were chosen to be rich in hits. Some 2.9% of all compounds tested hit in one or more screens of this group.

SMILES	CHO-K1 Ca antag	OX1R antag-1	CHO parental Ca	M1 ag parental	CHO-K1 Ca PAM	OX1R antag-2	OX1R Fluo8 conf	CHO Ca counter
O=C(C1CCN(c2ncnc3c2nc2n3CCCCC2)CC1)N1CCN(c2cccc(Cl)c2)CC1	7	31	5	11	0	26	22	-2
CCCn1c2ccccc2c2nc3ccccc3nc21	3	28	-29	0	15	72	12	-14
O=C1NC2(c3ccccc3)NC(=O)NC2(c2ccccc2)N1 (stereo not drawn)	4	.	.	1	25	.	.	.
Cc1ccc(S(=O)(=O)NCCC(=O)O)cc1	4	-8	-7	1	12	17	.	.
CN1C2=CC=CC=CC2=[N+](C)C12C([N+](=O)[O-])=CC(=[N+]([O-])[O-])C=C2[N+](=O)[O-] (stereo not drawn)	0	-7	-8	0	3	14	.	.
Cc1sc(NC(=O)CN2CCOCC2)nc1-c1ccc2c(c1)CCN2S(=O)(=O)c1ccccc1	14	42	22	12	-1	20	18	28*
O=C(Nc1ccc(S(=O)(=O)N2CCc3ccccc32)cc1)c1ccc2c(c1)OCO2	0	25	19	7	6	20	10	8
C[C@H](CO)N1C[C@H](C)[C@@H](CN(C)Cc2ccc3c(c2)OCO3)Oc2c(NC(=O)Cc3ccccc3)cccc2C1=O	-2	-15	-22	3	-9	9	.	.
Cc1coc2cc3oc(=O)ccc3cc12	-17	106*	-1	3	12	5	2	18
O=C(N/N=C/c1ccco1)c1cc(-c2ccc3ccccc3c2)n[nH]1	-2	44*	-1	1	10	42	5	-3
CCN1C(=O)/C(=C/C=C2\N(CC)c3cc(S(=O)(=O)N(C)C)ccc3N2c2ccccc2)SC1=S	9	30	15	4	-11	15	72*	68*
Cc1c(N/N=C(\C#N)C(=O)c2ccc(Cl)cc2)c(=O)n(-c2ccccc2)n1C	8	16	-8	10	14	5	.	.
CCc1noc(C)c1C(=O)NNC(=O)COc1ccc(C)c(C)c1	3	-28	-19	0	-9	20	.	.
COc1cccc(NC(=O)CN2C(=O)CSc3ccc(S(=O)(=O)N4CCOCC4)cc32)c1	-10	-13	-14	1	17	11	.	.
Cc1cc(C)cc(NC(=O)C(=O)NCCCN2CCCC2=O)c1	-5	1	5	1	5	16	.	.
COc1ccc(NS(=O)(=O)c2ccc(N3CCCCC3)c(N)c2)cc1	9	62*	12	13	-3	16	20	65*
COC(=O)c1cc(S(=O)(=O)N2CCOCC2)c(Cl)cc1N1CCOCC1	0	-8	0	0	7	5	.	.
Cc1cc(N2CCN(c3ccc(F)cc3)CC2)nc(-c2ccccc2)n1	-16	37	-41	0	8	53	-21	-12
COc1ccc(C(=O)NNC(=S)NC(=O)c2ccco2)cc1	-4	31	3	7	8	8	6	19
Cc1ccc2nc(SCC(=O)NCc3ccccc3)nc(=O)n2c1	5	-31	-28	1	2	21	.	.
CNc1snc(C)c1C(=O)OCC(=O)c1ccc(Cl)cc1	16	37	2	12	-8	19	16	45*
COc1ccc(NC(=O)C2CC(c3ccccc3O)=NO2)cc1OC (stereo not drawn)	11	-8	-6	2	-12	2	.	.
CCN(CC)CCCNC(=O)C1CCC(CNS(=O)(=O)c2c(C)cc(C)cc2C)CC1 (stereo not drawn)	-11	-11	-13	2	3	-8	.	.
Cc1sc2ncnc(NCC(c3ccccc3)N(C)C)c2c1C (stereo not drawn)	7	-27	-12	4	-17	10	.	.
Cc1cccc2sc(NC(=O)CCNS(=O)(=O)c3cccs3)nc12	-10	31	20	4	-7	39	17	4
SMILES	CHO-K1 Ca antag	OX1R antag-1	CHO parental Ca	M1 ag parental	CHO-K1 Ca PAM	OX1R antag-2	OX1R Fluo8 conf	CHO Ca counter
C=CCC(COCc1ccccc1)NS(=O)(=O)c1ccccc1Br (stereo not drawn)	-5	34	-11	-1	10	49	8	-7
C=CCNc1nc(N(c2ccccc2)c2ccccc2)nc(-n2ccnc2)n1	-8	19	3	1	14	10	88*	13
CN(C)c1ccc(/C=C/C=C2/SC(=S)N(c3ccccc3)C2=O)cc1	13	36	27	6	14	9	57*	60*
CCN1CCN(CC(=O)N2CCCC(C(=O)c3ccc(Oc4ccccc4)cc3)C2)CC1 (stereo not drawn)	-19	-19	-7	3	21	13	.	.
CCOC(=O)c1ccccc1NC(=O)c1ccccc1SC	10	53*	5	0	-8	7	-15	-20
C=CCn1c(SCC(=O)Nc2sccc2C(N)=O)nc2ccc(Cl)cc2c1=O	-8	53*	9	5	18	46	16	8
Cc1cc(C)nc(/N=C(\N)Nc2ccc(SC(F)F)cc2)n1	15	35	18	30*	-18	13	64*	21
O=C(CNC(=O)c1ccc(Oc2ccccc2)cc1)OCc1ccc(Br)cc1	9	34	17	1	-8	8	8	3
CCN(CC)c1ccc(C(=O)N/N=C/c2ccc(OC)cc2OC)cc1	-5	41*	-31	0	13	77	34*	-11
Fc1ccc(-c2cc(C(F)(F)C(F)F)[nH]n2)cc1	-1	27	10	26*	6	9	37*	19
CC1CCC/C(=N\NC(=S)Nc2ccccc2)C1 (stereo not drawn)	-4	33	-10	0	20	10	-2	-8
N#CCC(CNc1ncc(C(F)(F)F)cc1Cl)OC(=O)c1c(F)cccc1F (stereo not drawn)	5	46	-24	0	-4	25	18	-10
O=C1OC(/C=C/c2ccccc2)=NC/1=C\c1cccnc1	-9	50*	6	0	12	23	4	1

Assay outcomes: PubChem, The Scripps Research Institute Molecular Screening Center
